Values after ≈ are worked out from the molar mass of the structure shown. Active and inactive are the calls of the source. The calls are words filed in the database; no cut-off is given here.
Key:
[1] = system: Staphylococcus aureus; assay: Antimicrobial activity against Staphylococcus aureus KCTC 1621 using 4 hrs trypsin incubated compound measured after overnight incubation by radial diffusion assay; format: functional
Summary of the method: (§1)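 Radial diffusion: mid-log cells (2×10^6 CFU/ml in LB) in 0.7% agarose. Peptide stock (10 mg/mL) added to trypsin in PBS (0.2 µg/mL), 4 h at 37 °C, stopped by liquid-nitrogen freezing; 10 µL on paper discs on the plates, overnight at 37 °C. Clearance-zone diameters measured.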

[2] = Therapeutic index, ratio of MHC for sheep RBC to MIC for Staphylococcus aureus KCTC 1621
[3] = system: Staphylococcus epidermidis; assay: Antimicrobial activity against Staphylococcus epidermidis KCTC 1917 incubated for 18 to 20 hrs by broth microdilution assay; format: functional; conditions: read-out: MIC100
Summary of the method: (§2)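 Broth microdilution in 1% peptone. Inoculum was 2 × 10⁶ CFU/mL mixed 1:1 with serial 2-fold peptide dilutions and incubated 18–20 h at 37 °C. Growth was read as absorbance at 600 nm; MIC is the lowest peptide concentration giving 100% growth inhibition.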

[4] = system: RAW264.7; assay: Antiinflammatory activity in mouse RAW264.7 cells assessed as inhibition of LPS-induced nitric oxide production after 24 hrs by Griess method; format: functional, cell-based
Summary of the method: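 RAW264.7 macrophages (5×10^5 cells/mL) stimulated with LPS (20 ng/mL), with or without peptide, for 24 h. Supernatants were mixed 1:1 with Griess reagent (1% sulfanilamide, 0.1% naphthylethylenediamine, 2% phosphoric acid) for 10 min at room temperature, read at 540 nm, and quantified against an NaNO₂ standard curve. Mean ± SEM of technical triplicates, ANOVA with Bonferroni post-test.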

[5] = system: Enterococcus faecium; assay: Antibacterial activity against vancomycin-resistant Enterococcus faecium ATCC 51559 after 18 to 20 hrs by broth microdilution assay; format: functional; conditions: read-out: MIC100
Summary of the method: (§3)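 Broth microdilution in 1% peptone: bacteria at 2 × 10⁶ CFU/mL mixed 1:1 with serial 2-fold peptide dilutions, 18-20 h at 37 °C; growth read as absorbance at 600 nm. MIC taken as lowest concentration giving 100% growth inhibition.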

[6] = system: Escherichia coli; assay: Antimicrobial activity against Escherichia coli KCTC 1682 in presence of CaCl2; format: functional
Summary of the method: (§4)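 MIC in LB medium with added 150 mM NaCl, 1 mM MgCl₂ or 2.5 mM CaCl₂. Inoculum of 2 × 10⁶ CFU/mL with peptide. Otherwise as the broth microdilution MIC assay; MIC is the lowest concentration giving 100% growth inhibition.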

[7] = system: RAW264.7; assay: Antiinflammatory activity in mouse RAW264.7 cells assessed as inhibition of LPS-induced TNF-alpha production preincubated with cells followed by LPS addition measured after 6 hrs by ELISA; format: functional, cell-based
Summary of the method: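 RAW264.7 cells seeded at 5 × 10⁴ cells/well, left overnight, then given peptide at 37 °C. Unbound peptide was washed off with PBS (five washes) before LPS (20 ng/mL) was added for 6 h at 37 °C. TNF-α in the samples was measured by mouse ELISA. Mean ± SEM of technical triplicates, one-way ANOVA with Bonferroni post-test.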

[8] = system: Pseudomonas aeruginosa; assay: Antimicrobial activity against Pseudomonas aeruginosa KCTC 1637 incubated for 18 to 20 hrs by broth microdilution assay; format: functional; conditions: read-out: MIC100; summary of the method: as §2
[9] = system: Escherichia coli; assay: Antimicrobial activity against Escherichia coli KCTC 1682 in presence of NaCl; format: functional; summary of the method: as §4
[10] = system: Staphylococcus aureus; assay: Potency index, ratio of melittin MIC100 to compound MIC100 for Staphylococcus aureus KCTC 1621; format: functional
[11] = system: Escherichia coli; assay: Induction of outer membrane permeabilization in Escherichia coli KCTC 1682 assessed as NPN uptake by spectrofluorophotometric analysis; format: functional
Summary of the method: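 E. coli KCTC 1682 at OD600 0.05 in 5 mM HEPES pH 7.2 with 5 mM KCN; NPN 10 µM final, background fluorescence recorded (ex 350, em 420 nm). Peptide aliquots at various concentrations added and fluorescence followed over time until no further rise.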

[12] = Therapeutic index, ratio of MHC for sheep RBC to geometric mean of MICs for four bacterial strains
[13] = system: Escherichia coli; assay: Antimicrobial activity against Escherichia coli KCTC 1682 incubated for 18 to 20 hrs by broth microdilution assay; format: functional; conditions: read-out: MIC100; summary of the method: as §2
[14] = system: Escherichia coli; assay: Antimicrobial activity against Escherichia coli KCTC 1682 using 4 hrs trypsin incubated compound measured after overnight incubation by radial diffusion assay; format: functional; summary of the method: as §1
[15] = system: Staphylococcus aureus; assay: Antimicrobial activity against Staphylococcus aureus KCTC 1621 in presence of CaCl2; format: functional
Summary of the method: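 MIC by microdilution with 2 × 10⁶ CFU/ml S. aureus KCTC 1621 in LB medium supplemented with physiological salt: 150 mM NaCl, 1 mM MgCl₂ or 2.5 mM CaCl₂; growth inhibition endpoint as in the standard MIC assay.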

[16] = system: NIH3T3; assay: Cytotoxicity against mouse NIH/3T3 cells up to 64 ug/mL after 2 days by MTT assay; format: cell-based; conditions: nih3t3, 48 h
Summary of the method: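 Cells in DMEM with 10% FBS seeded at 2×10^4 cells/well and incubated 24 h at 37 °C, 5% CO₂. Serial 2-fold peptide dilutions were added for 2 days, then MTT for 4 h. Formazan was dissolved in 20% SDS/0.01 M HCl and read at 570 nm. Survival is expressed as a percentage of untreated cells.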

[17] = system: Staphylococcus aureus; assay: Potency index, ratio of melittin MIC100 to compound MIC100 for methicillin resistant Staphylococcus aureus CCARM 3090; format: functional
[18] = system: Staphylococcus aureus; assay: Potency index, ratio of melittin MIC100 to compound MIC100 for methicillin resistant Staphylococcus aureus CCARM 3089; format: functional
[19] = system: Pseudomonas aeruginosa; assay: Antibacterial activity against multidrug-resistant Pseudomonas aeruginosa CCARM 2095 after 18 to 20 hrs by broth microdilution assay; format: functional; conditions: read-out: MIC100; summary of the method: as §3
[20] = system: Pseudomonas aeruginosa; assay: Antibiofilm activity against multidrug-resistant Pseudomonas aeruginosa CCARM 2095 after 24 hrs by crystal violet staining based method; format: functional; conditions: CCARM 2095, 24 h
Summary of the method: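 MDRPA 2095 (1×10^6 cfu/mL) in MHB with 0.2% glucose, 24 h at 37 °C with or without peptide (2-fold dilutions, 1-64 µg/mL), six wells each. Wells washed with PBS, methanol-fixed, stained with 0.1% crystal violet 5 min, stain resolubilized in 95% ethanol, absorbance at 600 nm.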

[21] = system: Staphylococcus aureus; assay: Antimicrobial activity against Staphylococcus aureus KCTC 1621 assessed as cell membrane damage at 2 times MIC after 1 hr by transmission electron microscopy; format: functional
Summary of the method: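 Bacteria at 2×10^7 CFU/mL in LB, washed three times in PBS. Peptide in PBS was added to a final 2 × MIC and incubated 1 h at 37 °C. Pelleted cells were resuspended in PBS, applied to glow-discharged carbon-film grids, negatively stained with 1% uranyl acetate for 1 min, and imaged by TEM at 120 kV.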

[22] = Therapeutic index, ratio of MHC for sheep RBC to geometric mean of MICs for four bacterial strains; remark: listed apart in the source

In the case of `N=C(N)NCCC[C@H](NC(=O)c1nn(CCc2cccc3ccccc23)cc1NC(=O)[C@H](CCCNC(=N)N)NC(=O)c1nn(CCc2cccc3ccccc23)cc1N)C(N)=O`, the Activity [1] is reported as “Active”, the TI [2] is reported as 53.9 and the MIC [3] is reported as 32 µg/mL (≈ 37.4 µM). The inhibition [4] was “Dose-dependent effect”, the MIC [5] was 8 µg/mL (≈ 9.35 µM) and the MIC [6] was 32 µg/mL. The inhibition [7] was “Dose-dependent effect”, the MIC [8] was 8 µg/mL (≈ 9.35 µM) and the MIC [9] was 32 µg/mL. The Ratio [10] was 4, the Activity [11] was “Dose-dependent effect” and the TI [12] was 53.9. For the same compound, the MIC [13] was 32 µg/mL (≈ 37.4 µM), the Activity [14] was “Active” and the MIC [15] was 8 µg/mL. For the same compound, the Activity [16] was “Non-Toxic”, the Ratio [17] was 2 - 4 and the Ratio [18] was 2 - 4. For the same compound, the MIC [19] was 8 µg/mL (≈ 9.35 µM), the IC90 [20] was 16 µg/mL (≈ 18.7 µM) and the Activity [21] was “Active”. It also gave a TI [22] of 53.9.
